Data as given in ChEMBL document CHEMBL2034977, “Discovery of CX-6258. A Potent, Selective, and Orally Efficacious pan-Pim Kinases Inhibitor” (ACS Med Chem Lett, 2012).

How the values were obtained:
Assay type in all cases: ADME, organism-based; call rule not given here
Mus musculus = species: Mus musculus; assay: Drug metabolism in mouse assessed as formation of 3-((5-(3-(1,4-diazepane-1-carbonyl)phenyl)furan-2-yl)methylene)-5-chloroindolin-2-one; conditions: in vivo
[1] = Half life in iv dosed mouse; conditions: in vivo
Summary of the method: (§1)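 Mouse pharmacokinetics after IV and oral dosing. Vehicle D5W. Clearance, volume of distribution, half-life, AUC over 0−24 h and oral bioavailability were derived. Each value is the average of four animals.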

[2] = AUC (0 to 24 hrs) in po dosed mouse; set-up: time < 24 hr, route oral; conditions: plasma; summary of the method: as §1
[3] = Volume of distribution in iv dosed mouse; conditions: in vivo; summary of the method: as §1
[4] = Clearance in iv dosed mouse; conditions: in vivo; summary of the method: as §1
[5] = Oral bioavailability in mouse; conditions: in vivo; summary of the method: as §1

Drug metabolism (Mus musculus): Active | half-life [1]: 27 h | AUC(0-t) at 24 h [2]: 1020 ng·h/mL | Vd [3]: 85 L/kg | clearance [4]: 35 mL/min/kg | bioavailability [5]: 23%
Compound: CN1CCCN(C(=O)c2cccc(-c3ccc(/C=C4/C(=O)Nc5ccc(Cl)cc54)o3)c2)CC1
